Measured values: ChEMBL document CHEMBL1132464, “Specific nonpeptide photoprobes as tools for the structural study of the angiotensin II AT(1) receptor” (J Med Chem, 1999)

Experiments:
[1] = biological target: T1, Type-1 angiotensin II receptor A (Rattus norvegicus, UniProt P25095); assay: The compound was evaluated for the inhibition of [125I]-Sar-AII binding to Angiotensin II receptor, type 1 from purified rat liver membranes.; type: cell membranes, Membrane
T1 sequence (P25095 whole entry): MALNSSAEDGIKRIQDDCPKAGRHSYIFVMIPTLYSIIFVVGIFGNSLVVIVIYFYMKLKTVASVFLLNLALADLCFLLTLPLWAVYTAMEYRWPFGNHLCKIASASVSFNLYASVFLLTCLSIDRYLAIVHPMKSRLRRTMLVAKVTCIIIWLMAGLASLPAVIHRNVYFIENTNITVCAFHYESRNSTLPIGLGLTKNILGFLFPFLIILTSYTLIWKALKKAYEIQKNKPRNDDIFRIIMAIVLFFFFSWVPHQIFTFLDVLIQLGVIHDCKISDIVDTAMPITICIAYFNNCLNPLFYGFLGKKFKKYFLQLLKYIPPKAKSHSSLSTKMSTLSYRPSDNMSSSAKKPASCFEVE
Procedure, shortened: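 Purified rat liver membranes (AT1 only), 10 μg protein/assay, competition against [125I]Sar1-AII tracer for 30 min at 30 °C in 50 mM phosphate pH 7.4, 5 mM MgCl2, 0.1 mg/mL bacitracin, 0.6% Me2SO, no BSA; triplicates; GF/C filtration; Ki via Ekins equation.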

Oryctolagus cuniculus = species on record: Oryctolagus cuniculus; assay: The compound was evaluated for the inhibition of AII-induced contraction in the rabbit aorta strips.; type: functional
Procedure, shortened: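 Rabbit aortic rings (4 mm) in 37 °C organ baths, Krebs-Henseleit gassed O2/CO2 95/5, passive tension 2 g, isometric tension recorded; three to five antagonist concentrations, one per ring, against 3 nM AII contraction; IC50 = concentration halving AII response; mean of six experiments.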

[2] = biological target: T2, Type-1 angiotensin II receptor A (Rattus norvegicus) (UniProt P25095); assay: The compound was evaluated for irreversible binding to [125I]Sar-AII in CHO cells expressing the Angiotensin II receptor, type 1 without UV irradiation.; type: cell-based
T2 sequence (whole entry): T1 sequence (P25095 whole entry)
Procedure, shortened: (§1)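 CHO cells stably expressing rat AT1A receptor in 24-well clusters; incubated 4 h at 4 °C in dark with photoactivatable ligand (nonpeptide 50 or 10 nM; peptide azido probe 10 nM) in PBS pH 7.4, 5 mM MgCl2, 0.1 mg/mL bacitracin; washed, irradiated or not 5 min at 0 °C, 254 nm; two 30-min 30 °C dissociation incubations; remaining sites titrated with 5 nM [125I]Sar1-AII, 2 h, 4 °C; % of control, triplicates.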

[3] = biological target: T2, Type-1 angiotensin II receptor A (Rattus norvegicus); assay: The compound was evaluated for irreversible binding to [125I]Sar-AII in CHO cells expressing the Angiotensin II receptor, type 1 with UV irradiation.; type: cell-based; procedure, shortened: as §1
[4] = biological target: T1, Type-1 angiotensin II receptor A; assay: The compound was evaluated for the direct binding of tritiated compound to the recombinant Angiotensin II receptor, type 1 stably expressed in CHO cells.; type: cell-based
Procedure, shortened: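 Intact CHO cells stably expressing rat AT1A, grown to confluence (~5 × 10^5 cells/well), incubated 4 h at 4 °C with graded tritiated ligand in PBS pH 7.4, 5 mM MgCl2, 0.1 mg/mL bacitracin, 0.6% Me2SO; nonspecific binding with excess Sar1-AII or unlabeled nonpeptide; ice-cold washes, NaOH lysis, scintillation counting; Kd by Scatchard analysis, mean of four experiments.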

Ki [1] [nM] | IC50 (Oryctolagus cuniculus) [nM] | Control [2] [%] | Control [3] [%] | Kd [4] [nM] | SMILES
12.1 | 3.6 |  |  |  | CCCCc1ncc(CNc2ccccc2C(=O)O)n1Cc1ccc(C(=O)O)cc1
 |  |  |  | 3.5 | [3H]c1nc(CCCC)n(Cc2ccc(C(=O)O)cc2)c1CNc1ccccc1C(=O)O
 |  |  |  | 11.8 | [3H]c1nc(CCCC)n(Cc2ccc(C(=O)O)cc2)c1C([3H])Nc1cc(N=[N+]=[N-])ccc1C(=O)O (stereo not given)
22 | 6.3 | 91 | 64 |  | CCCCc1ncc(CNc2cc(N=[N+]=[N-])ccc2C(=O)O)n1Cc1ccc(C(=O)O)cc1

Second part, the molecule before the results:

SMILES | Ki [1] [nM] | IC50 (Oryctolagus cuniculus) [nM] | Control [2] [%] | Control [3] [%] | Kd [4] [nM]
CCCCc1ncc(CNc2ccccc2C(=O)O)n1Cc1ccc(C(=O)NS(=O)(=O)c2ccccc2N=[N+]=[N-])cc1 | 1.5 | 3.5 | 50 | 55 | 
[3H]c1ccc(S(=O)(=O)NC(=O)c2ccc(Cn3c(CNc4ccccc4C(=O)O)cnc3CCCC)cc2)c(Cl)c1 |  |  |  |  | 1.3
CCCCc1ncc(CNc2ccccc2C(=O)O)n1Cc1ccc(C(=O)NS(=O)(=O)c2ccccc2Cl)cc1 | 2.5 | 0.8 |  |  | 
